# Assay results reported in ChEMBL document CHEMBL1124816, “Effect of structure on potency and selectivity in 2,6-disubstituted 4-(2-arylethenyl)phenol lipoxygenase inhibitors” (J Med Chem, 1990).
# Experiments:
# [1] = molecular target: T1, Polyunsaturated fatty acid 5-lipoxygenase (Homo sapiens, UniProt P09917); experiment: Inhibition of human neutrophil 5-lipoxygenase
# T1 sequence (P09917 whole entry): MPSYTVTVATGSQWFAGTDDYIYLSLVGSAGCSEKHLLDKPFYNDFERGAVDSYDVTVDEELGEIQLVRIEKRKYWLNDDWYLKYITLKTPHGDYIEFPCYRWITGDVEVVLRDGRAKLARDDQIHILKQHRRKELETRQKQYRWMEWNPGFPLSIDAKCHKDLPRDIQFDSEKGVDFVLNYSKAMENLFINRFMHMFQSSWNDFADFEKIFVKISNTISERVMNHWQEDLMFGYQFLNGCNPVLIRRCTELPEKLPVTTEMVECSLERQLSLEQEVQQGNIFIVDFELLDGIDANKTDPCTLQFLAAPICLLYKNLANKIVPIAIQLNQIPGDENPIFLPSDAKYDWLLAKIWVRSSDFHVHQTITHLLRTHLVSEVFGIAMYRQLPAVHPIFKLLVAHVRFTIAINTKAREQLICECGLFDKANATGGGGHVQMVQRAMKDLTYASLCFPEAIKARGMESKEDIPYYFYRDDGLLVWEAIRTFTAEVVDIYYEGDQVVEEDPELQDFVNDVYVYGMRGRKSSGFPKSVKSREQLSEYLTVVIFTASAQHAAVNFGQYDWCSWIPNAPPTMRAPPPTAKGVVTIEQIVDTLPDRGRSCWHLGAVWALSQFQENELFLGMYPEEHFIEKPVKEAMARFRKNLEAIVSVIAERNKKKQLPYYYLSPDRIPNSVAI
# Cyclooxygenase [2] = molecular target: T2, Cyclooxygenase (Homo sapiens, UniProt P35354+P23219); experiment: Inhibition of human platelet Prostaglandin G/H synthase
# [3] = molecular target: T3, Polyunsaturated fatty acid 5-lipoxygenase (Homo sapiens) (UniProt P09917); experiment: Inhibition of human neutrophil 5-lipoxygenase at the concentration of 0.1 uM
# T3 sequence (whole entry): T1 sequence (P09917 whole entry)
# Method in brief: (§1)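 5-LO activity measured in human peripheral blood leukocytes. Percent inhibition at a single test concentration is compared with untreated control, with significance by ANOVA and Tukey's multiple comparisons test (p < 0.05).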
# [4] = molecular target: T3, Polyunsaturated fatty acid 5-lipoxygenase (Homo sapiens); experiment: Inhibition of human neutrophil 5-lipoxygenase at the concentration of 1 uM; method in brief: as §1
# [5] = Inhibition of human platelet Prostaglandin G/H synthase at the concentration of 10 uM
# Method in brief: (§2)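 CO activity measured in human platelets. Percent inhibition at a single test concentration is compared with untreated control, with significance by ANOVA and Tukey's multiple comparisons test (p < 0.05).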
# Cyclooxygenase [6] = molecular target: T2, Cyclooxygenase; experiment: Inhibition of human platelet Prostaglandin G/H synthase at the concentration of 1 uM; method in brief: as §2
# [7] = molecular target: T3, Polyunsaturated fatty acid 5-lipoxygenase (Homo sapiens); experiment: Inhibition of lipoxygenase at the concentration of 1 uM; method in brief: as §1
# [8] = molecular target: T3, Polyunsaturated fatty acid 5-lipoxygenase (Homo sapiens); experiment: Inhibition of lipoxygenase at the concentration of 0.1 uM; method in brief: as §1
Structure (SMILES),IC50 [1],IC50 (Cyclooxygenase [2]),inhibition [3],inhibition [4],inhibition [5],inhibition (Cyclooxygenase [6]),inhibition [7],inhibition [8]
Cc1cc(/C=C/C(=O)c2ccc(F)cc2)cc(C)c1O,> 1000 nM,< 10 µM,,,71%,43%,33%,
CC(C)(C)c1cc(C(=O)c2cccs2)cc(C(C)(C)C)c1O [PRIFELONE],4800 nM,0.0057 µM,,,,,,
Cc1cc(C(=O)c2cccs2)cc(C)c1O,> 1000 nM,< 1 µM,,1%,90%,60%,,
CC(C)(C)c1cc(/C=C/c2ccc(F)cc2)cc(C(C)(C)C)c1O,> 1000 nM,0.61 µM,,,,,18%,24%
CC(C)(C)c1cc(/C=C2\CCOC2=O)cc(C(C)(C)C)c1O,,0.11 µM,,,,,,
Cc1cc(CCc2ccc(F)cc2)cc(C)c1O,> 1000 nM,0.3 µM,,,,,44%,
COc1cc(/C=C/c2cccs2)cc(F)c1O,< 1000 nM,< 10 µM,31%,89%,97%,42%,,
Cc1cc(/C=C/c2ccc3ccccc3c2)cc(C)c1O,< 1000 nM,< 10 µM,,,66%,37%,61%,16%
Cc1cc(/C=C/c2ccccc2OCc2ccccc2)cc(C)c1O,< 1000 nM,~ 1 uM,18%,95%,92%,45%,,
Cc1cc(/C=C/c2cccs2)cc(Cl)c1O,< 1000 nM,0.23 µM,29%,93%,,,,
Cc1cc(CCC(=O)c2ccc(F)cc2)cc(C)c1O,> 1000 nM,< 10 µM,,44%,80%,29%,,
COc1ccc(/C=C/c2cc(C(C)(C)C)c(O)c(C(C)(C)C)c2)cc1,> 1000 nM,> 10 µM,,0%,5%,0%,,
Cc1cc(/C=C/c2c(F)cccc2F)cc(C)c1O,< 1000 nM,< 1 µM,,,94%,73%,96%,12%
Cc1cc(/C=C/C(=O)c2cccs2)cc(C)c1O,> 1000 nM,< 10 µM,,,82%,37%,22%,
CC(C)(C)c1cc(/C=C/c2cccs2)cc(C(C)(C)C)c1O,1200 nM,0.034 µM,,,,,,
Cc1cc(/C=C/c2csc3ccccc23)cc(C)c1O,< 1000 nM,0.4 µM,,,,,87%,13%
CC(C)c1cc(/C=C/c2ccc(F)cc2)cc(C(C)C)c1O,> 1000 nM,< 10 µM,,,74%,12%,40%,

Structure (SMILES),IC50 [1],IC50 (Cyclooxygenase [2]),inhibition [3],inhibition [4],inhibition [5],inhibition (Cyclooxygenase [6]),inhibition [7],inhibition [8]
Cc1cc(/C=C/c2cc(F)cc(F)c2)cc(C)c1O,< 1000 nM,1 µM,,,74%,50%,81%,6%
CCCCOc1ccc(/C=C/c2cc(C)c(O)c(C)c2)cc1,~1000 nM,< 10 µM,7%,53%,67%,32%,,
Cc1cc(/C=C/c2ccc(C(C)C)cc2)cc(C)c1O,> 1000 nM,1.4 µM,,,,,30%,11%
Cc1cc(/C=C/c2cccc3ccccc23)cc(C)c1O,< 1000 nM,,,,,,94%,27%
Cc1ccc(/C=C/c2cc(C(C)(C)C)c(O)c(C(C)(C)C)c2)cc1,> 1000 nM,10 µM,,,,,0%,
CCc1cc(/C=C/c2ccc(C)cc2)cc(CC)c1O,< 1000 nM,< 10 µM,,,73%,35%,91%,21%
Cc1cc(/C=C/c2cccc(C(=O)O)c2)cc(C)c1O,> 1000 nM,> 10 µM,,,0%,0%,0%,
Cc1cc(/C=C/c2ccccn2)cc(C)c1O,< 1000 nM,2.5 µM,29%,82%,,,,
Cc1cc(/C=C2\CCOC2=O)cc(C)c1O,> 1000 nM,> 10 µM,,,0%,0%,1%,
CCc1cc(/C=C/c2ccc(OC)cc2)cc(CC)c1O,< 1000 nM,< 10 µM,15%,90%,80%,33%,,
Cc1cc(/C=C/c2ccc(C(=O)O)cc2)cc(C)c1O,> 1000 nM,> 10 µM,,,0%,0%,0%,
Cc1cc(Cc2cccnc2)cc(C)c1O,> 1000 nM,> 10 µM,,5%,7%,0%,,
Cc1cc(/C=C/c2ccc(Cl)s2)cc(C)c1O,< 1000 nM,1.3 µM,32%,92%,,,,
Cc1cc(CCc2cccs2)cc(C)c1O,< 1000 nM,0.11 µM,11%,67%,,,,
CCCOc1ccc(/C=C/c2cc(C)c(O)c(C)c2)cc1,< 1000 nM,0.19 µM,27%,90%,,,,
Cc1cc(C(=O)/C=C/c2cccs2)cc(C)c1O,> 1000 nM,< 10 µM,,,82%,25%,0%,

# The remaining lines, values ahead:
IC50 [1],IC50 (Cyclooxygenase [2]),inhibition [3],inhibition [4],inhibition [5],inhibition (Cyclooxygenase [6]),inhibition [7],inhibition [8],Structure (SMILES)
65 nM,0.73 µM,,,,,,,C=CCc1cc(/C=C/c2cccs2)cc(C)c1O
< 1000 nM,0.78 µM,26%,87%,,,,,Cc1ccc(/C=C/c2cc(C)c(O)c(C)c2)s1
~100 nM,< 10 µM,52%,89%,96%,39%,,,CCc1cc(/C=C/c2cccs2)cc(CC)c1O
590 nM,0.51 µM,,,,,,,CCc1ccc(/C=C/c2cc(C)c(O)c(C)c2)cc1
< 1000 nM,< 1 µM,18%,90%,95%,72%,,,Cc1cc(/C=C/c2cccs2)cc(F)c1O
< 1000 nM,1 µM,,,86%,52%,93%,17%,CCCC/C(=C\c1cc(C)c(O)c(C)c1)c1ccc(F)cc1
< 1000 nM,< 1 µM,,,72%,76%,94%,14%,Cc1cc(/C=C/c2ccccc2C(F)(F)F)cc(C)c1O
430 nM,0.63 µM,,,,,,,C/C(=C\c1cc(C)c(O)c(C)c1)c1ccc(F)cc1
< 1000 nM,0.71 µM,,,,,100%,25%,Cc1cc(/C=C/c2ccc(F)cc2F)cc(C)c1O
< 1000 nM,< 10 µM,13%,71%,84%,18%,,,COc1ccc(/C=C/c2cc(C(C)C)c(O)c(C(C)C)c2)cc1
< 1000 nM,< 1 µM,14%,94%,,,,,CC(C)c1cc(/C=C/c2cccs2)cc(C(C)C)c1O
370 nM,11 µM,,,,,,,Cc1cc(/C=C/c2cccnc2)cc(C)c1O
240 nM,1.3 µM,,,,,,,Cc1ccc(C)c(/C=C/c2cc(C)c(O)c(C)c2)c1
100 nM,4.2 µM,,,,,,,Cc1cc(/C=C/c2ccccc2)cc(C)c1O
200 nM,< 10 µM,,,,,,,CC(C)c1cc(/C=C/c2cccnc2)cc(C(C)C)c1O
170 nM,0.75 µM,,,,,,,Cc1cc(/C=C/c2ccc(Cl)cc2)cc(C)c1O
~100 nM,< 10 µM,52%,93%,86%,1%,,,COc1cc(/C=C/c2cccs2)cc(OC)c1O
100 nM,1.1 µM,,,,,,,COc1ccccc1/C=C/c1cc(C)c(O)c(C)c1
